ChEMBL document CHEMBL1275561, “In vitro activities of doripenem, a new broad-spectrum carbapenem, against recently collected clinical anaerobic isolates, with emphasis on the Bacteroides fragilis group” (2008)
Converted amounts (≈) assume the structure as drawn.

Assays:
Assay type in all cases: functional
Cutibacterium acnes [1] = assay: Antimicrobial activity against Propionibacterium acnes by agar dilution method
How it was run: (§1)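 Log-phase isolates were adjusted to 0.5 McFarland, and about 10^5 CFU/spot was delivered by Steers replicator. Plates were incubated anaerobically at 37°C for 48 h. MIC was the lowest concentration giving a marked growth change versus the control plate. Eubacterium lentum ATCC 43055 was the QC strain, with repeats when out of range.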

Bacteroides ovatus [2] = assay: Antimicrobial activity against Bacteroides ovatus by agar dilution method
How it was run: (§2)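 CLSI agar dilution on enriched brucella agar (5% lysed defibrinated sheep blood, 1 μg/ml vitamin K1), with drug plates made on the test day. Log-phase cells were adjusted to 0.5 McFarland, and about 10^5 CFU/spot was delivered by Steers replicator. Plates were incubated anaerobically at 37°C for 48 h. MIC was the lowest concentration giving a marked growth change versus the control plate. Controls were B. fragilis ATCC 25285 and B. thetaiotaomicron ATCC 29741.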

Bacteroides nordii [3] = assay: Antimicrobial activity against Bacteroides nordii by agar dilution method; how it was run: as §2
Bacteroides fragilis [4] = assay: Antimicrobial activity against Bacteroides fragilis by agar dilution method; how it was run: as §2
Peptostreptococcus sp. = assay: Antimicrobial activity against Peptostreptococcus sp. by agar dilution method; how it was run: as §1
Parabacteroides merdae [5] = assay: Antimicrobial activity against Bacteroides merdae assessed as resistant isolates by agar dilution method
How it was run: (§3)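 CLSI agar dilution on enriched brucella agar (5% lysed defibrinated sheep blood, 1 μg/ml vitamin K1), plates made on test day. Log-phase inocula adjusted to 0.5 McFarland; about 10^5 CFU/spot by Steers replicator. Incubated anaerobically at 37°C for 48 h. MIC was the lowest concentration giving a marked change in growth versus the drug-free control plate. Resistance rates used CLSI anaerobe breakpoints. Controls were B. fragilis ATCC 25285 and B. thetaiotaomicron ATCC 29741.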

Phocaeicola vulgatus [6] = assay: Antimicrobial activity against Bacteroides vulgatus by agar dilution method; how it was run: as §2
[7] = test system: Clostridium paraputrificum; assay: Antimicrobial activity against Clostridium paraputrificum by agar dilution method
[8] = test system: Bacteroides thetaiotaomicron; assay: Antimicrobial activity against Bacteroides thetaiotaomicron by agar dilution method; how it was run: as §2
Bacteroides uniformis [9] = assay: Antimicrobial activity against Bacteroides uniformis assessed as resistant isolates by agar dilution method; how it was run: as §3
Clostridium tertium = assay: Antimicrobial activity against Clostridium tertium by agar dilution method
[Clostridium] innocuum [10] = Antimicrobial activity against Clostridium innocuum by agar dilution method
Cutibacterium acnes [11] = assay: Antimicrobial activity against Propionibacterium acnes assessed as resistant isolates by agar dilution method
How it was run: (§4)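 Agar dilution following CLSI on brucella agar with 5% lysed defibrinated sheep blood and 1 μg/ml vitamin K1, plates made on test day. Log-phase cells at 0.5 McFarland, about 10^5 CFU/spot by Steers replicator, 48 h anaerobic at 37°C. MIC read as the lowest concentration causing a marked growth change versus control. Resistance counted by CLSI anaerobe breakpoints. Eubacterium lentum ATCC 43055 served as control.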

Propionibacterium [12] = assay: Antimicrobial activity against Propionibacterium sp. assessed as resistant isolates by agar dilution method; how it was run: as §4
Parabacteroides merdae [13] = assay: Antimicrobial activity against Bacteroides merdae by agar dilution method; how it was run: as §2
Bacteroides nordii [14] = assay: Antimicrobial activity against Bacteroides nordii assessed as resistant isolates by agar dilution method; how it was run: as §3
Bacteroides eggerthii [15] = assay: Antimicrobial activity against Bacteroides eggerthii assessed as resistant isolates by agar dilution method; how it was run: as §3
Clostridium subterminale = assay: Antimicrobial activity against Clostridium subterminale by agar dilution method
Finegoldia magna [16] = assay: Antimicrobial activity against Finegoldia magna by agar dilution method
How it was run: (§5)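 Gram-positive anaerobes were tested by CLSI agar dilution on brucella agar enriched with 5% lysed defibrinated sheep blood and 1 μg/ml vitamin K1. Inoculum was log-phase growth at 0.5 McFarland, about 10^5 CFU/spot by replicator. Incubation was anaerobic, 37°C, 48 h. MIC was the lowest concentration with a marked growth change versus the drug-free plate. Eubacterium lentum ATCC 43055 was the control, and tests were repeated if it fell outside the CLSI range.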

Propionibacterium [17] = assay: Antimicrobial activity against Propionibacterium sp. by agar dilution method; how it was run: as §1
Finegoldia magna [18] = assay: Antimicrobial activity against Finegoldia magna assessed as resistant isolates by agar dilution method; how it was run: as §4
Bacteroides fragilis [19] = assay: Antimicrobial activity against Bacteroides fragilis assessed as resistant isolates by agar dilution method; how it was run: as §3
Bacteroides uniformis [20] = assay: Antimicrobial activity against Bacteroides uniformis by agar dilution method; how it was run: as §2
[21] = test system: Parabacteroides distasonis; assay: Antimicrobial activity against Bacteroides distasonis by agar dilution method; how it was run: as §2
Clostridium perfringens = assay: Antimicrobial activity against Clostridium perfringens by agar dilution method
Anaerococcus prevotii = assay: Antimicrobial activity against Anaerococcus prevotii by agar dilution method; how it was run: as §5
Clostridioides difficile = assay: Antimicrobial activity against Clostridium difficile by agar dilution method
[Clostridium] innocuum [22] = Antimicrobial activity against Clostridium innocuum assessed as resistant isolates by agar dilution method; conditions: pooled result: one value given for 4 cell lines, strains, targets or settings
[23] = test system: Peptoniphilus asaccharolyticus; assay: Antimicrobial activity against Peptoniphilus asaccharolyticus by agar dilution method; how it was run: as §5
Bacteroides eggerthii [24] = assay: Antimicrobial activity against Bacteroides eggerthii by agar dilution method; how it was run: as §2
Bacteroides caccae [25] = assay: Antimicrobial activity against Bacteroides caccae assessed as resistant isolates by agar dilution method; how it was run: as §3
Bacteroides caccae [26] = assay: Antimicrobial activity against Bacteroides caccae by agar dilution method; how it was run: as §2
[27] = test system: Peptoniphilus asaccharolyticus; assay: Antimicrobial activity against Peptoniphilus asaccharolyticus assessed as resistant isolates by agar dilution method; conditions: pooled result: one value given for 4 cell lines, strains, targets or settings; how it was run: as §4
[28] = test system: Parabacteroides distasonis; assay: Antimicrobial activity against Bacteroides distasonis assessed as resistant isolates by agar dilution method; how it was run: as §3
Phocaeicola vulgatus [29] = assay: Antimicrobial activity against Bacteroides vulgatus assessed as resistant isolates by agar dilution method; how it was run: as §3
Bacteroides ovatus [30] = assay: Antimicrobial activity against Bacteroides ovatus assessed as resistant isolates by agar dilution method; how it was run: as §3
Parvimonas micra = assay: Antimicrobial activity against Micromonas micros by agar dilution method; how it was run: as §5
[31] = test system: Bacteroides thetaiotaomicron; assay: Antimicrobial activity against Bacteroides thetaiotaomicron assessed as resistant isolates by agar dilution method; how it was run: as §3

## CCC[C@@H]1C[C@@H](C(=O)N[C@@H]([C@H]2O[C@H](SC)[C@H](O)[C@@H](O)[C@H]2O)[C@H](C)Cl)N(C)C1 [CLINDAMYCIN]
Cutibacterium acnes [1]
  MIC: 0.25 µg/mL (≈ 0.588 µM)
  MIC50: 0.25 µg/mL (≈ 0.588 µM)
  MIC90: 0.5 µg/mL (≈ 1.18 µM)
Bacteroides ovatus [2]
  MIC50: 2 µg/mL (≈ 4.71 µM)
  MIC90: 128 µg/mL (≈ 301 µM)
Bacteroides nordii [3]
  MIC50: 1 µg/mL (≈ 2.35 µM)
  MIC90: 8 µg/mL (≈ 18.8 µM)
Bacteroides fragilis [4]
  MIC: 0.5 µg/mL (≈ 1.18 µM)
  MIC50: 0.5 µg/mL (≈ 1.18 µM)
  MIC90: 128 µg/mL (≈ 301 µM)
Peptostreptococcus sp.
  MIC50: 0.25 µg/mL (≈ 0.588 µM)
  MIC90: 32 µg/mL (≈ 75.3 µM)
Parabacteroides merdae [5]
  Activity: 20%
Phocaeicola vulgatus [6]
  MIC: 0.5 µg/mL (≈ 1.18 µM)
  MIC50: 0.5 µg/mL (≈ 1.18 µM)
  MIC90: 128 µg/mL (≈ 301 µM)
[7]
  MIC50: 2 µg/mL (≈ 4.71 µM)
  MIC90: 32 µg/mL (≈ 75.3 µM)
[8]
  MIC50: 2 µg/mL (≈ 4.71 µM)
  MIC90: 128 µg/mL (≈ 301 µM)
Bacteroides uniformis [9]
  Activity: 3.8%
Clostridium tertium
  MIC50: 2 µg/mL (≈ 4.71 µM)
  MIC90: 32 µg/mL (≈ 75.3 µM)
[Clostridium] innocuum [10]
  MIC50: 2 µg/mL (≈ 4.71 µM)
  MIC90: 32 µg/mL (≈ 75.3 µM)
Cutibacterium acnes [11]
  Activity: 5.6%
Propionibacterium [12]
  Activity: 7.7%
Parabacteroides merdae [13]
  MIC50: 1 µg/mL (≈ 2.35 µM)
  MIC90: 8 µg/mL (≈ 18.8 µM)
Bacteroides nordii [14]
  Activity: 20%
Bacteroides eggerthii [15]
  Activity: 20%
Clostridium subterminale
  MIC50: 2 µg/mL (≈ 4.71 µM)
  MIC90: 32 µg/mL (≈ 75.3 µM)
Finegoldia magna [16]
  MIC50: 0.5 µg/mL (≈ 1.18 µM)
  MIC90: 32 µg/mL (≈ 75.3 µM)
Propionibacterium [17]
  MIC: 0.25 µg/mL (≈ 0.588 µM)
  MIC50: 0.25 µg/mL (≈ 0.588 µM)
  MIC90: 2 µg/mL (≈ 4.71 µM)
Finegoldia magna [18]
  Activity: 20%
Bacteroides fragilis [19]
  Activity: 29.3%
Bacteroides uniformis [20]
  MIC50: 2 µg/mL (≈ 4.71 µM)
  MIC90: 128 µg/mL (≈ 301 µM)
[21]
  MIC50: 1 µg/mL (≈ 2.35 µM)
  MIC90: 128 µg/mL (≈ 301 µM)
Clostridium perfringens
  MIC50: 0.25 µg/mL (≈ 0.588 µM)
  MIC90: 2 µg/mL (≈ 4.71 µM)
Anaerococcus prevotii
  MIC50: 0.25 µg/mL (≈ 0.588 µM)
  MIC90: 32 µg/mL (≈ 75.3 µM)
Clostridioides difficile
  MIC: 1 µg/mL (≈ 2.35 µM)
[Clostridium] innocuum [22]
  Activity: 22.2%
[23]
  MIC50: 0.25 µg/mL (≈ 0.588 µM)
  MIC90: 32 µg/mL (≈ 75.3 µM)
Bacteroides eggerthii [24]
  MIC50: 1 µg/mL (≈ 2.35 µM)
  MIC90: 8 µg/mL (≈ 18.8 µM)
Bacteroides caccae [25]
  Activity: 31.3%
Bacteroides caccae [26]
  MIC50: 1 µg/mL (≈ 2.35 µM)
  MIC90: 128 µg/mL (≈ 301 µM)
[27]
  Activity: 12.2%
[28]
  Activity: 13.3%
Phocaeicola vulgatus [29]
  Activity: 32.3%
Bacteroides ovatus [30]
  Activity: 42.9%
Parvimonas micra
  MIC50: 0.25 µg/mL (≈ 0.588 µM)
  MIC90: 32 µg/mL (≈ 75.3 µM)
[31]
  Activity: 34.6%
